Hits are enriched below; roughly 1.5% of the tested compounds scored in any of these assays.
MsrA inh – bovine MsrA enzyme inhibitors, primary screen, biochemical, absorbance, HTS. Methionine sulfoxide reductase A (Bos taurus). purified bovine MsrA, absorbance read-out. inhibition, % at 15.5 µM. hit rate 0.75% among 360,000. AID 651718, 2012;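 further: 0% = vehicle wells with enzyme and 100% = reference inhibitor wells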
bovine MsrA act – bovine MsrA enzyme activators, primary screen, biochemical, absorbance, HTS; activation, % at 10.6 µM; hit rate 0.3% among 360,000; purified bovine MsrA, absorbance read-out; in the data active means activation above about 7.5%;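 further: 0% = vehicle and 100% = reference activator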
TbMetRS inhib – T. brucei MetRS inhibitors, primary screen, biochemical, luminescence. hit rate 0.4% among 360,000. inhibition, % at 11.9 µM. purified T. brucei MetRS, ATP depletion, Kinase-Glo luminescence. methionyl-tRNA synthetase (Trypanosoma brucei brucei);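 active means inhibition above a per-plate cutoff of the control wells' mean inhibition plus 3 SD, cut at about 5.5% in these data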;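 further: 0% = DMSO wells median and 100% = median of wells with control inhibitor compound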
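assay system = parasite MetRS enzyme | timing = 15 min preincubation, 2 h reaction, all 25 °C | evaluation = percent inhibition relative to median high and low control wells | medium = HEPES buffer containing pyrophosphatase, BSA, spermine, DTT | compound = single dose, 11.9 µM final nominal, 0.9% final DMSO | detection = Kinase-Glo luminescence, ATP depletion format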
proCasp3 act – activators of human procaspase-3 D3A mutant, primary screen, biochemical, absorbance, PC-3 D3A mutant, single concentration; recombinant procaspase-3 D3A, Ac-DEVD-pNA absorbance 405 nm; activation, % at 8.5 µM; hit rate 0.11% among 330,000; AID 463141, 2010;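 active means activation above the mean of all tested compounds plus 3 SD, cut at about 21% in these data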;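 further: 0% = DMSO alone and 100% = DMSO wells spiked with extra 5 µM PC-3 D3A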
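Assay system – Procaspase-3 D3A mutant, all three cleavage aspartates alanine · Controls – DMSO-only low control, 5 µM PC-3 D3A high control · Schedule – 1 h compound preincubation, 2 h substrate hydrolysis at 25 °C · Signal – 405 nm absorbance of p-nitroaniline, reads at 0 and 120 min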
proCasp7 act – procaspase-7 activators, primary screen, counter-screen for procaspase-3 activator project, biochemical, absorbance, HTS, human; Caspase-7 (Homo sapiens), P55210; recombinant procaspase-7, Ac-DEVD-pNA absorbance 405 nm; D23A/D198A/D206A triple mutant, cannot self-cleave; scale: DMSO 0, 5 µM enzyme 100; activation, % at 8.5 µM; hit rate 0.093% among 330,000;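 active means percent activation above the screen-wide mean plus 3 SD, cut at about 25% in these data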
Target sequence (P55210 whole entry D23A/D198A/D206A): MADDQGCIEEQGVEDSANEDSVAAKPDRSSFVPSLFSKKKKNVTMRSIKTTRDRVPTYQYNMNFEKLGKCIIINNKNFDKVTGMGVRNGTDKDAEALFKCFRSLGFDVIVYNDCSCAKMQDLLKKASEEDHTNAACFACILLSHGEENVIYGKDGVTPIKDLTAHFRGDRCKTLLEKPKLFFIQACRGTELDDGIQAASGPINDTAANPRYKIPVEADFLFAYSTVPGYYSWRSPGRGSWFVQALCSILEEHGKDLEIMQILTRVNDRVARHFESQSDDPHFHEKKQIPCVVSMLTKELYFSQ
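signal = Epi-absorbance of released pNA at 405 nm, two timepoints | assay system = Uncleavable procaspase-7 mutant enzyme | reagent = Ac-DEVD-pNA substrate, 400 µM as added | times = 1 h enzyme–compound preincubation and 2 h substrate reaction, both 25 °C | benchmarks = low DMSO alone, high DMSO plus 5 µM PC-7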
MsrA conf – bovine MsrA inhibitors, retest, confirmation, biochemical, absorbance, HTS | hit rate 41% among 2,300 | purified bovine MsrA, absorbance read-out | shares compounds with MsrA inh | AID 651822, 2012 | inhibition, % at 15.5 µM;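 further: coupled to thioredoxin reductase with NADPH and selenocystamine and DMSO as substrate; 0% = vehicle only and 100% = full effect of reference inhibitor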
* marks the source's active call; other numbers are inactive results; / = no result shown; ! = repeats disagree. Unless noted, no stated cut-off is given here; in the data, active means inhibition above about 4.5%; inactive means the rest.

SMILES	MsrA inh	bovine MsrA act	TbMetRS inhib	proCasp3 act	proCasp7 act	MsrA conf
CCN(CC)c1ccc(/C=C2\C(=O)NC(=O)N(Cc3ccco3)C2=O)cc1	3.7	-5.5	-0.6	-4.2	-1.1	/
CC1=CC(=C2C(=O)NC(=O)NC2=O)C=C(C(F)(F)F)N1Cc1ccccc1	-0.5	-8.5	-0.6	-6.0	3.5	/
COc1ccc(-c2cc(=NCCCCCC(=O)O)c3cc(C)ccc3o2)cc1	6.3*	-8.0	0.1	/	/	7.0*!
CCCCN1C(=O)/C(=C/c2ccc(N(C)C)cc2)C(=O)N(Cc2ccco2)C1=O	5.3*	-4.7	0.4	-16.2	2.0	5.5*
O=c1[nH]c(=S)n(-c2cccc(Cl)c2)c(O)c1C=NCCN1CCNCC1	2.6	0.8	0.1	-1.9	11.0	/
COc1ccc2c(C)c(CC(=O)N3C[C@H]4C[C@@H](C3)c3cccc(=O)n3C4)c(=O)oc2c1C	4.9*	-4.4	-0.9	-1.4	10.1	2.4
CC1=CC(=C2C(=O)NC(=O)NC2=O)C=C(C(F)(F)F)N1C(C)C	4.9*	-5.3	-0.5	-2.5	1.0	2.4
O=c1[nH]cnc2nc(-c3ccc(N(CCCl)CCCl)cc3)[nH]c12	5.1*	-2.8	-0.3	/	/	2.0
O=c1[nH]c(=S)n(-c2ccccc2)c(O)c1C=NCCN1CCNCC1	5.4*	-3.8	0.8	/	/	1.8
O=C(NCCN1CCC2(CC1)C(=O)NCN2c1ccccc1)c1cccc(F)c1	-1.0	/	/	/	/	/
CCOC(=O)[C@]12Cc3cc(Cl)ccc3[C@H]1N(C1CCCCC1)C(=O)c1ccccc12	/	-3.3	-0.9	/	/	/
C=CCN1C[C@H](C)N(C(c2ccc(C(=O)N(CC)CC)cc2)c2cccc(OC)c2)CC1C (some centres not stated)	-0.5	/	/	/	/	/
CC[C@@H]1C[C@H]2CC[C@H](O2)[C@H](C)C(=O)O[C@@H](C)C[C@@H]2CC[C@@H](O2)[C@@H](C)C(=O)O[C@H](C)C[C@H]2CC[C@H](O2)[C@H](C)C(=O)O[C@@H](C)C[C@@H]2CC[C@@H](O2)[C@@H](C)C(=O)O1	0.1	/	/	/	/	/
CN(C)c1ccc(C=C2C(=O)NC(=S)NC2=O)cc1[N+](=O)[O-]	7.3*	-8.1	0.0	-2.5	0.1	2.7

High-throughput results as filed in PubChem BioAssay.
